We go through 5 compounds from paper PMC4674087 (ChemMedChem, 2015).

Series [1] deals with mitochondrial permeability transition pore (mtPTP). Kind of series: Calcium retention capacity. The series is classed as biochemical, mouse. Conditions: for CRC/CRC0: at 1.56 µM, average ±SEM, n≥3.
The test system is the same in series [2]. Kind of series: Mitochondrial swelling assay. The series is classed as biochemical, mouse. Conditions: for EC50: read-out: mitochondrial swelling EC50, isolated mouse liver mitochondria.
Series [3] in a line: HeLa cell viability assay. Conditions: human, HeLa cells, with verapamil (20 µM) or CsH (2 µg/mL). The series is classed as cell-based, human. Summed up: (§1)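 HeLa cells are grown in DMEM with 10% FBS at 37 °C and 5% CO2, seeded at 1×10^4 per well, and left to adhere for 6 h. They are then exposed for 24 h to a range of test compound concentrations or 1% DMSO vehicle, with 20 µM verapamil or 2 µg/mL CsH present. Relative viable cell number is read with the CellTiter 96 Aqueous One kit.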

The nature of series [4]: Microsomal stability, mouse liver microsomes. It counts as in vitro ADME. (Microsomes from liver hold many membrane-bound enzymes, among them those of drug oxidation.)
In series [5] the target is human norepinephrine transporter (NET) (Homo sapiens, UniProt P23975). The series is described as follows: Eurofins LeadProfilingScreen panel. It counts as binding. The conditions noted are these: read-out: inhibition of human norepinephrine transporter (NET).
Series [6] in a line: Plasma protein binding, mouse. The series is classed as in vitro ADME.
The target of series [7] is T1, adenosine A3 (Homo sapiens, UniProt P0DMS8).
T1 sequence (P0DMS8 1-318): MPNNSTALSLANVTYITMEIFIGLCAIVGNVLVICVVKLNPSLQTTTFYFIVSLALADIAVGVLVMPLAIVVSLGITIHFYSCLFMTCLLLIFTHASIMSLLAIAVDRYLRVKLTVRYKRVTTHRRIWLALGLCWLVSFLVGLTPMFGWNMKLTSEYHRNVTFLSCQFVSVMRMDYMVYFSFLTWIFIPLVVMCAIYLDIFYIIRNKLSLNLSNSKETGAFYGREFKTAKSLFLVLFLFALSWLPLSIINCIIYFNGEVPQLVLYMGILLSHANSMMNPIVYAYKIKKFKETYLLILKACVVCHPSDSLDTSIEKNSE
Kind of series: Eurofins LeadProfilingScreen panel. It counts as binding. The conditions noted are these: read-out: inhibition of adenosine A3.

Series [8] concerns human mtPTP. Kind of series: CRC of HeLa cells. The series is classed as cell-based.
Series [9] is described as follows: Aqueous solubility. Conditions: PBS. It counts as physicochemical.
For series [10], the system named is exon 9 col6a1 morphant zebrafish. Kind of series: Zebrafish ColVI myopathy model, muscle birefringence. The series is classed as in vivo. The conditions noted are these: 48 hpf; 5 and 10 µM in fish water, added at 21 hpf; ANOVA p < 0.05.
Series [11] deals with HeLa cells. Kind of series: HeLa cell viability assay. It counts as cell-based, human. Conditions: 24 h, CsH or verapamil present. Summed up: as §1
Series [12] has as its system mitochondrial permeability transition pore (mtPTP). Kind of series: Chemical activation of mtPTP. Conditions: 1.56 µM; 10 µM Ca2+ plus PhAsO, diamide, Cu(OP)2 or NEM. The series is classed as biochemical, mouse.
The nature of series [13]: Plasma stability, mouse. The series is classed as in vitro ADME.
Series [14] has as its system HeLa cells. The series is described as follows: Oxygen consumption of HeLa cells. It counts as cell-based, human. The conditions noted are these: CsH present. The procedure, abridged: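 HeLa monolayers are seeded at 3×10^4 per well in DMEM and cultured for 24 h. Medium is replaced by serum- and antibiotic-free unbuffered DMEM (pH 7.4) containing 2 µg/mL CsH or 20 µM verapamil. Oxygen consumption is measured on a Seahorse XF24 with sequential additions, and protein per well is quantified by BCA afterwards. Results are mean ± SD of a representative experiment, repeated four times.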

Series [15] has as its system isolated mouse liver mitochondria. The series is described as follows: Oxygen consumption of isolated mouse liver mitochondria. It counts as biochemical.
Series [16] can be described thus: Plasma stability, human. It counts as in vitro ADME.
Series [17] can be described thus: Plasma protein binding, human. The series is classed as in vitro ADME.
Series [18] concerns other 66 targets in the panel (GPCRs, ion channels, transporters). Kind of series: Eurofins LeadProfilingScreen panel, remaining targets. It counts as binding. Conditions: 10 µM.
Series [19] has as its system exon 9 col6a1 morphant zebrafish. The series is described as follows: Zebrafish ColVI myopathy model, motor activity. The series is classed as in vivo. The conditions noted are these: 5 and 10 µM in fish water, added at 21 hpf.
Series [20] can be described thus: Microsomal stability, human liver microsomes. It counts as in vitro ADME.
Where [21] appears, read: isolated mouse liver mitochondria.

≈ marks a conversion by molar mass, not a printed value. Where “and” joins values, the source holds several entries; their conditions need not be identical. Identical values can stand only once.

Chain of human norepinephrine transporter (NET) (P23975 whole entry): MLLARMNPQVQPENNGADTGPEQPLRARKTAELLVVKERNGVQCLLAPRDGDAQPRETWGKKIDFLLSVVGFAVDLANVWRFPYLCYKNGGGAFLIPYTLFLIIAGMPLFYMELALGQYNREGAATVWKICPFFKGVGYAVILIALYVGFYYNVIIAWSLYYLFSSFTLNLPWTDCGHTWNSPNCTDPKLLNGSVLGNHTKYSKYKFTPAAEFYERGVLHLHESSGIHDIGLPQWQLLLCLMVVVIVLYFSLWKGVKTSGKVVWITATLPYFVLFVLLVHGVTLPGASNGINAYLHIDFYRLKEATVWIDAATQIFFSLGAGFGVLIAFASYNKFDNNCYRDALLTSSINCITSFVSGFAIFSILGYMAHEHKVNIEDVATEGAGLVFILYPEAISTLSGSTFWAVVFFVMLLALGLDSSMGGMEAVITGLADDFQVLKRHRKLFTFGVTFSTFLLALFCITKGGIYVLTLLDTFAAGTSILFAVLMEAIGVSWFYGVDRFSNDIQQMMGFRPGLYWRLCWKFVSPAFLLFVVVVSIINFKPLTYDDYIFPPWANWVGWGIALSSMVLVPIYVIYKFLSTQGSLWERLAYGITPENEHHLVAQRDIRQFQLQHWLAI

As to `COc1cc(NC(=O)c2cc(-c3cccc(O)c3)on2)cc(OC)c1OC` [Compound 1, 5-(3-hydroxyphenyl)-N-(3,4,5-trimethoxyphenyl)isoxazole-3-carboxamide], the CRC/CRC0 in series [1] (setting [21]) is recorded as 1.18 −0.06.

As for `COc1ccc(-c2cc(C(=O)Nc3cc(Cl)ccc3C)no2)cc1O` [Compound 46, N-(5-Chloro-2-methylphenyl)-5-(3-hydroxy-4-methoxyphenyl)isoxazole-3-carboxamide], the CRC/CRC0 in series [1] (setting [21]) is 10.02±0.34. Further, in [2], the EC50 – broadly, the midpoint of the concentration-response curve – turned out to be 0.0076 nM. Besides, the CC50 (as a rule, the concentration at which the toxic effect on the cells reaches its halfway point) at 24 h in series [3] was over 50 µM.

With `COc1ccc(-c2cc(C(=O)Nc3cc(Cl)cnc3C)no2)cc1O` [Compound 54, N-(5-Chloro-2-methylpyridin-3-yl)-5-(3-hydroxy-4-methoxyphenyl)isoxazole-3-carboxamide], the CRC/CRC0 in series [1] (setting [21]) is 10.10±1.14 and 10.1 −1.1. Moreover, the 50% effective concentration (EC50) in [2] turned out to be 10 nM. In series [3], this compound showed a half-maximal cytotoxic concentration (CC50) at 24 h of over 50 µM.

Turning to `Cc1c(Cl)cccc1NC(=O)c1cc(-c2ccc(F)c(O)c2)on1` [Compound 60, N-(3-Chloro-2-methylphenyl)-5-(4-fluoro-3-hydroxyphenyl)isoxazole-3-carboxamide], the “Ca2+ load required for mtPTP opening” value in [1] (1.56 µM compound, 20 µM Ca2+ pulses, solvent control 80) was ~ 960 nmol (mg protein)^−1. The CRC/CRC0 in [1] (setting [21]) was 12.14±0.55 and 12.1 −0.6. Further, in series [1] (concentration-response, Figure 4D trace a), the “compound-to-solvent CRC ratio reached on augmenting the concentration” value is listed as 15. The “maximum CRC ratio relative to CsA-treated mitochondria” value in series [1] (setting [21]) is reported as ~ 3 fold. Besides, in series [1] (various concentrations of 60 plus 2 µM CsA), the “effect on CRC in combination with 2 µM CsA” value was “synergistic”. The half-life – broadly, the time in which the quantity being followed falls by half – is under 15 min in series [4], under 30 min in series [13], over 120 min in [16] and over 60 min in series [20]. For the same compound, the microsomal CLint (as a rule, the rate of metabolic loss divided by the concentration) in [4] was over 462 µL/min/mg; in [20], under 116 µL/min/mg. Also, the inhibition – broadly, the share of the control response that was lost under treatment – at 10 µM in series [5] came to 79%; in [7] it was 51%. Moreover, in series [2] (1.56 µM compound), the “mtPTP opening (swelling) induced by 50 µM Ca2+ load” value is “abolished”. Also, the fraction unbound (usually the share of the substance not bound to proteins or other matrix) in series [6] is under 0.01; in [17], 0.11. Besides, the values for the recovery in series [6] and in series [17] were 0% and 76%, respectively. The “CRC after treatment of intact HeLa cells, wash, then permeabilization” value in [8] (1.56 µM, 30 min) is reported as “effective following treatment of intact human cells”. In addition, the “CRC ratios of permeabilized HeLa cells” value in series [8] (increasing concentrations of 60) was “increased CRC ratios”. Also, the Aqueous solubility – broadly, the concentration that dissolves in the medium under given conditions – in [9] (pH 7.4) came to 16.1 µM. For the same compound, the concentration in solution in series [9] (pH 7.4, aqueous buffer, Aqueous solubility) (solubility) came to 16 µM (≈ 5.55 µg/mL). The “muscle birefringence (structural muscle defects)” value in [10] was “significant recovery of muscle defects”. The “concentration up to which not cytotoxic” value in [11] was determined as 12.50 µM. Also, the CC50 at 24 h in [3] came to 39.5 ± 4.65 µM. For the same compound, in [12], the “mtPTP transition from closed to open after chemical activators” value is reported as “prevented”. In addition, the “FCCP-stimulated and oligomycin-insensitive respiration” value in series [14] is reported as “No statistically significant differences”. Further, the “respiratory control ratios, FCCP-stimulated and oligomycin-insensitive respiration” value in series [15] is listed as “No statistically significant differences”. Also, the “inhibition of the other 66 targets in the panel” value in [18] is on record as at most 43%. Also, in series [19], the “motor function (spontaneous coiling events, touch-evoked response)” value is listed as “dramatic improvement in motor function”.

On to `Cc1ccc(Cl)cc1NC(=O)c1cc(-c2ccc(F)c(O)c2)on1` [Compound 63, N-(5-Chloro-2-methylphenyl)-5-(4-fluoro-3-hydroxyphenyl)isoxazole-3-carboxamide], for which the CRC/CRC0 in series [1] (setting [21]) was 15.21±1.26 and 15.2 −1.3.
